As usually defined, the Ki is a dissociation constant, usually derived from enzyme kinetics or from competition with a known ligand. The MIC is the lowest concentration that inhibits growth of the organism.

A short description of test [1]: Inhibition of beta-lactamase CTX-M using nitrocefin as substrate.
The subject of test [2] is Escherichia coli. The experiment in a line: Antibacterial activity against Escherichia coli expressing CTX-M-14 beta-lactamase. It is filed as functional. A digest of the protocol:
(§1)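 MIC per CLSI broth dilution in Mueller-Hinton medium. Compound dissolved in DMSO and diluted in medium, DMSO kept below 10%. Tested alone against clinical E. coli isolates carrying the named CTX-M enzyme. Values are the average of three independent experiments.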

The test system of test [3] is Escherichia coli. The experiment in a line: Antibacterial activity against Escherichia coli expressing CTX-M-9 beta-lactamase. It is filed as functional. The procedure, abridged: as §1
Test [4] concerns Escherichia coli. The experiment in a line: Antibacterial activity against Escherichia coli expressing CTX-M-9 beta-lactamase assessed as increase of cefotaxime inhibition zone at 15 to 30 ug by disk diffusion assay. It is filed as functional, organism-based. The procedure, abridged:
(§2)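 Disk diffusion: bacteria suspended in sterile water to 0.5 McFarland, diluted a further 10-fold and spread on Mueller-Hinton agar. Plates dried 10 min before disks were applied: cefotaxime 30 μg, inhibitor 30 μg, cefotaxime:inhibitor 30:15 or 30:30 μg, or solvent.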
In general terms: Agar diffusion results depend on both activity and mobility in agar.

In test [5] the test system is Escherichia coli. The experiment in a line: Antibacterial activity against Escherichia coli expressing CTX-M-9 beta-lactamase assessed as potentiation of cefotaxime MIC. It is filed as functional. The procedure, abridged: (§3)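 Combination MIC per CLSI in Mueller-Hinton medium against clinical E. coli isolates carrying the named CTX-M enzyme. Inhibitor in DMSO (below 10%) was paired with cefotaxime at a 1:1 β-lactam:inhibitor ratio. Values are the average of three independent experiments.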

Test [6] relates to Escherichia coli. The experiment in a line: Antibacterial activity against Escherichia coli expressing CTX-M-14 beta-lactamase assessed as potentiation of cefotaxime MIC. Format: functional. A digest of the protocol:
as §3

For test [7], the system named is Escherichia coli. The experiment in a line: Antibacterial activity against Escherichia coli expressing CTX-M-9 beta-lactamase assessed as inhibition zone at 15 to 30 ug by disk diffusion assay. It is filed as functional, organism-based. A digest of the protocol: as §2

Molecules are shown by their SMILES. Values after ≈ are worked out from the molar mass of the structure shown. Active and inactive are the calls of the source. No cut-off for these calls is given here. A value given as a limit tells only on which side of the number the result lay.

Take `COC(=O)c1cccc(C(=O)Nc2cccc(-c3nnn[nH]3)c2)c1`: the Ki in test [1] (read-out: Ki) stood at 6.9 µM. On to `O=C(Nc1cccc(-c2nnn[nH]2)c1)c1cc(O)cc(C(F)(F)F)c1`, for which the Ki in test [1] (read-out: Ki) turned out to be 0.63 µM.

As for `N#Cc1cccc(C(=O)Nc2cccc(-c3nnn[nH]3)c2)c1`, the Ki in test [1] (read-out: Ki) was found to be 7.2 µM. `CO/N=C(\C(=O)N[C@@H]1C(=O)N2C(C(=O)O)=C(COC(C)=O)CS[C@H]12)c1csc(N)n1` [CEFOTAXIME]: the minimum inhibitory concentration (MIC) in test [2] came to 32 mg/L (≈ 70.3 µM); in test [3], 64 mg/L (≈ 141 µM).

For `COc1cccc(C(=O)Nc2cccc(-c3nnn[nH]3)c2)c1`, in test [1] (read-out: Ki), the inhibition constant Ki is 17.1 µM. In the case of `Cc1cccc(C(=O)Nc2cccc(-c3nnn[nH]3)c2)c1`, in test [1] (read-out: Ki), the Ki came out at 4.5 µM.

With `N#Cc1ccc(C(=O)Nc2cccc(-c3nn[nH]n3)c2)cc1`, in test [1], the Ki result is “Not Active”.

With `N#Cc1cc(Br)cc(C(=O)Nc2cccc(-c3nnn[nH]3)c2)c1`, the Ki in test [1] (read-out: Ki) was 34.1 µM. On to `O=C(Nc1cccc(-c2nnn[nH]2)c1)c1cccc(C2CC2)c1`, for which the inhibitory constant (Ki) in test [1] (read-out: Ki) was found to be 3.1 µM. Consider `O=C(Nc1cccc(-c2nnn[nH]2)c1)c1cc(O)cc(Br)c1`, for which the inhibitory constant (Ki) in test [1] (read-out: Ki) is 0.57 µM. For the compound `Nc1cc(C(=O)Nc2cccc(-c3nnn[nH]3)c2)cc(C(F)(F)F)c1`, the Ki in test [1] (read-out: Ki) came to 1 µM. `O=C(Nc1cccc(-c2nnn[nH]2)c1)c1cc(C(F)(F)F)cc2[nH]cnc12`: the “inhibition zone (IZ)” value in test [4] was “Dose-dependent effect”. For the same compound, the “fold change (FC)” value in test [5] and in test [6] was 64 each time. Further, the MIC in test [2] and in test [3] was at least 64 mg/L in each case. Besides, the “inhibition zone (IZ)” value in test [7] was “inactive”. Also, the Ki in test [1] (read-out: Ki) is 0.089 µM. Regarding `O=C(Nc1cccc(-c2nnn[nH]2)c1)c1cccc(Cl)c1`, in test [1] (read-out: Ki), the Ki is 6.2 µM. As to `O=C(Nc1cccc(-c2nnn[nH]2)c1)c1cc(F)cc2[nH]cnc12`, the Ki in test [1] (read-out: Ki) came to 2.7 µM. Same read-out and setting: for `O=C(Nc1cccc(-c2nnn[nH]2)c1)c1cccc([N+](=O)[O-])c1` the value was 3.8 µM; for `O=C(Nc1cccc(-c2nnn[nH]2)c1)c1ccc2[nH]ccc2c1`, 1.9 µM; for `CC(=O)c1cccc(C(=O)Nc2cccc(-c3nnn[nH]3)c2)c1`, 10.2 µM. Still for that read-out and setting: for `O=C(Nc1cccc(-c2nnn[nH]2)c1)c1cccc2[nH]ccc12` the value was 6.6 µM.

Values taken from ChEMBL document CHEMBL2029273, “Structure-based design of potent and ligand-efficient inhibitors of CTX-M class A β-lactamase” (J Med Chem, 2012).
